From ChEMBL document CHEMBL1125102, “Synthesis and biological evaluation of 2-styrylquinazolin-4(3H)-ones, a new class of antimitotic anticancer agents which inhibit tubulin polymerization” (J Med Chem, 1990)
≈ marks a conversion by molar mass, not a printed value. Where “and” joins values, the source holds several entries; their conditions need not be identical. Equal values may be shown once.

What was measured:
L1210 [1] = assay: In vivo inhibition of L1210 murine leukemia cells in mice (ip) at a dose of 200 mg/kg; assay type: functional, Mus musculus
Procedure, shortened: (§1)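 L1210 murine leukemia in mice: tumor cells inoculated ip, drug injected ip one day later; efficacy expressed as % T/C at the stated dose.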

L1210 [2] = assay: In vitro inhibition of L1210 murine leukemia cells by using MTT assay in cell culture; assay type: functional, cell-based; conditions: Mus musculus
Procedure, shortened: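 L1210 murine leukemia cells in culture; cytotoxicity measured by MTT assay, reported as IC50 in μg/mL.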

Tubulin = assay: Inhibition of tubulin polymerization; assay type: functional
Procedure, shortened: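 Glutamate-driven assembly: purified tubulin 1.0 mg/mL (10 μM) in 1.0 M monosodium glutamate pH 6.6, 1.0 mM MgCl2, 4% (v/v) DMSO, preincubated with drug 15 min at 37 °C, chilled, GTP added, then warmed 0→37 °C in cuvettes with turbidity read-out. IC50 = drug level halving extent of polymerization, obtained graphically in triplicate experiments.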

L1210 [3] = assay: In vivo inhibition of L1210 murine leukemia cells in mice (ip) at a dose of 50 mg/kg; assay type: functional, Mus musculus; procedure, shortened: as §1
L1210 [4] = assay: In vivo inhibition of L1210 murine leukemia cells in mice (ip) at a dose of 100 mg/kg; assay type: functional, Mus musculus; procedure, shortened: as §1
[5] = Antitumor activity against human melanoma xenograft LOX (SC) cells was determined after (ip) administration of a dose of 60 mg/kg; assay type: functional
[6] = Antitumor activity against human melanoma xenograft LOX (SC) cells was determined after (ip) administration of a dose of 120 mg/kg; assay type: functional
[7] = Antitumor activity against human melanoma xenograft LOX (SC) cells was determined after (ip) administration of a dose of 240 mg/kg; assay type: functional
MX1 [8] = assay: Antitumor activity against human mammary tumor xenograft MX-1(SRC) cells was determined after (ip) administration of a dose of 120 mg/kg; assay type: functional
MX1 [9] = assay: Antitumor activity against human mammary tumor xenograft MX-1(SRC) cells was determined after (ip) administration of a dose of 240 mg/kg; assay type: functional
MX1 [10] = assay: Antitumor activity against human mammary tumor xenograft MX-1(SRC) cells was determined after (ip) administration of a dose of 60 mg/kg; assay type: functional
[11] = Antitumor activity against murine melanoma B16 cells was determined after (ip) administration of a dose of 100 mg/kg, ip; assay type: functional, Mus musculus; conditions: route intraperitoneal
[12] = Antitumor activity against murine melanoma B16 cells was determined after (ip) administration of a dose of 200 mg/kg, ip; assay type: functional, Mus musculus; conditions: route intraperitoneal
[13] = Antitumor activity against murine melanoma B16 cells was determined after (ip) administration of a dose of 300 mg/kg, ip; assay type: functional, Mus musculus; conditions: route intraperitoneal
[14] = Antitumor activity against murine melanoma B16 cells was determined after (ip) administration of a dose of 400 mg/kg, ip; assay type: functional, Mus musculus; conditions: route intraperitoneal
[15] = Antitumor activity against murine melanoma B16 cells was determined after (ip) administration of a dose of 50 mg/kg, ip; assay type: functional, Mus musculus; conditions: route intraperitoneal
L1210 [16] = assay: (§2) Antitumor activity against […] was determined after (ip) administration of a dose of 60 mg/kg; assay type: functional, Mus musculus
P388 [17] = assay: as §2; assay type: functional, Mus musculus
L1210 [18] = assay: (§3) Antitumor activity against murine leukemia P388 cells was determined after (ip) administration of a dose of 120 mg/kg; assay type: functional, Mus musculus
P388 [19] = assay: as §3; assay type: functional, Mus musculus
[20] = Antitumor activity against murine sarcoma M531 cells was determined after (ip) administration of a dose of 120 mg/kg, ip; assay type: functional, Mus musculus; conditions: route intraperitoneal
[21] = Antitumor activity against murine sarcoma M531 cells was determined after (ip) administration of a dose of 240 mg/kg, ip; assay type: functional, Mus musculus; conditions: route intraperitoneal
L1210 [22] = assay: In vivo inhibition of L1210 murine leukemia cells in mice (ip) at a dose of 25 mg/kg; assay type: functional, Mus musculus; procedure, shortened: as §1
L1210 [23] = assay: In vivo inhibition of L1210 murine leukemia cells in mice (ip) at a dose of 240 mg/kg; assay type: functional, Mus musculus; procedure, shortened: as §1
L1210 [24] = assay: In vivo inhibition of L1210 murine leukemia cells in mice (ip) at a dose of 12 mg/kg; assay type: functional, Mus musculus; procedure, shortened: as §1
L1210 [25] = assay: […]; assay type: functional, Mus musculus; conditions: dose 150 mg/kg
Procedure, shortened: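 Murine L1210 leukemia cells were inoculated intraperitoneally into mice. Drug was injected intraperitoneally one day after tumor inoculation. Therapeutic efficacy was read out as % T/C at the stated dose in mg/kg.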

Oc1nc(/C=C/c2ccccc2)nc2cc(N3CCCCC3)c(F)cc12
T/C (L1210 [1]): 85%
IC50 (L1210 [2]): 0.2 µg/mL (≈ 0.572 µM)
IC50 (Tubulin): > 40 µM

Sc1nc(/C=C/c2ccccc2)nc2ccc(Cl)cc12
IC50 (L1210 [2]): > 1 µg/mL
T/C (L1210 [3]): 94%
IC50 (Tubulin): > 40 µM

Oc1nc(/C=C/c2ccccc2)nc2sccc12
T/C (L1210 [1]): 92%
IC50 (L1210 [2]): > 1 µg/mL
IC50 (Tubulin): > 40 µM

CN1CCN(c2cc3nc(/C=C/c4ccccc4)nc(O)c3cc2F)CC1
IC50 (L1210 [2]): 0.2 µg/mL (≈ 0.549 µM)
T/C (L1210 [3]): 100%
IC50 (Tubulin): > 40 µM

Nc1ccc2nc(/C=C/c3ccccc3)nc(O)c2c1
IC50 (L1210 [2]): 0.6 µg/mL (≈ 2.28 µM)
IC50 (Tubulin): > 40 µM

O=c1oc(/C=C/c2ccccc2)nc2c(O)nc(O)nc12
IC50 (L1210 [2]): > 1 µg/mL
T/C (L1210 [3]): 94%
IC50 (Tubulin): > 40 µM

Cc1cccc2nc(/C=C/c3ccccc3)nc(O)c12
T/C (L1210 [1]): 100%
IC50 (L1210 [2]): 0.03 µg/mL (≈ 0.114 µM)
IC50 (Tubulin): > 40 µM

Oc1nc(/C=C/c2ccccc2)nc2ccc(Cl)cc12
IC50 (L1210 [2]): 0.001 µg/mL (≈ 0.00354 µM)
T/C (L1210 [3]): 146%
IC50 (Tubulin): 2.5 µM

Oc1nc(/C=C/c2ccccc2)nc2ccc(I)cc12
T/C (L1210 [1]): 117%
IC50 (L1210 [2]): 0.3 µg/mL (≈ 0.802 µM)
IC50 (Tubulin): 1.4 µM

Oc1nc(/C=C/c2ccccc2)nc2c(Cl)cccc12
IC50 (L1210 [2]): > 1 µg/mL
IC50 (Tubulin): > 40 µM

Oc1ccc2nc(/C=C/c3ccccc3)nc(O)c2c1
T/C (L1210 [4]): 99%
IC50 (L1210 [2]): 0.006 µg/mL (≈ 0.0227 µM)
IC50 (Tubulin): > 40 µM

COc1ccc2nc(/C=C/c3ccccc3)[nH]c(=O)c2c1
IC50 (L1210 [2]): 0.001 µg/mL (≈ 0.00359 µM)
T/C (L1210 [3]): 173%
T/C [5]: 142%
T/C [6]: 142%
T/C [7]: 153%
T/C (MX1 [8]): 16%
T/C (MX1 [9]): -81%
T/C (MX1 [10]): 21%
IC50 (Tubulin): 2 µM
T/C [11]: 145%
T/C [12]: 197% and 141%
T/C [13]: 158%
T/C [14]: 190%
T/C [15]: 129%
T/C (L1210 [16]): 158%
T/C (P388 [17]): 135%
T/C (L1210 [18]): 225%
T/C (P388 [19]): 174%
T/C [20]: 136%
T/C [21]: 154%

COc1ccc2c(O)nc(/C=C/c3ccccc3)nc2c1
T/C (L1210 [1]): 100%
IC50 (L1210 [2]): 0.001 µg/mL (≈ 0.00359 µM)
IC50 (Tubulin): 5.7 µM

Cc1ccc2nc(/C=C/c3ccccc3)nc(O)c2c1
IC50 (L1210 [2]): 0.02 µg/mL (≈ 0.0762 µM)
T/C (L1210 [22]): 107%
IC50 (Tubulin): 2 µM

Oc1nc(CC(c2ccccc2)N2CCOCC2)nc2ccc(Cl)cc12 (configuration not stated)
T/C (L1210 [1]): 125%
IC50 (Tubulin): > 40 µM

Cc1nc(/C=C/c2ccccc2)nc(O)c1C
IC50 (L1210 [2]): > 1 µg/mL
T/C (L1210 [3]): 89%
IC50 (Tubulin): > 40 µM

Oc1nc(Cc2ccccc2)nc2ccc(Cl)cc12
IC50 (L1210 [2]): > 1 µg/mL
IC50 (Tubulin): > 40 µM

Nn1c(/C=C/c2ccccc2)nc2ccc(Cl)cc2c1=O
IC50 (L1210 [2]): > 1 µg/mL
T/C (L1210 [3]): 90%
IC50 (Tubulin): > 40 µM

Oc1nc(/C=C/c2ccccn2)nc2ccc(Cl)cc12
T/C (L1210 [1]): 91%
IC50 (L1210 [2]): 0.61 µg/mL (≈ 2.15 µM)
IC50 (Tubulin): > 40 µM

Oc1nc(/C=C/c2ccccc2)nc2cc(Cl)c(F)cc12
T/C (L1210 [4]): 111%
IC50 (L1210 [2]): 0.007 µg/mL (≈ 0.0233 µM)
IC50 (Tubulin): > 40 µM

Oc1nc(/C=C/c2ccccc2)nc2ccc(F)cc12
T/C (L1210 [4]): 129%
IC50 (L1210 [2]): 0.05 µg/mL (≈ 0.188 µM)
IC50 (Tubulin): 5.4 µM

Oc1nc(/C=C/c2ccccc2)nc2ccc3ncccc3c12
IC50 (L1210 [2]): 0.4 µg/mL (≈ 1.34 µM)
T/C (L1210 [3]): 95%
IC50 (Tubulin): > 40 µM

O=c1[nH]c(/C=C/c2ccccc2)nc2ccccc12
IC50 (L1210 [2]): 0.02 µg/mL (≈ 0.0806 µM)
T/C (L1210 [23]): 133%
IC50 (Tubulin): 11 µM

O=c1[nH]c(=O)c2nc(/C=C/c3ccccc3)nc(O)c2[nH]1
IC50 (L1210 [2]): > 1 µg/mL
T/C (L1210 [3]): 93%
IC50 (Tubulin): > 40 µM

CCOc1ccc2nc(/C=C/c3ccccc3)nc(O)c2c1
IC50 (L1210 [2]): 0.4 µg/mL (≈ 1.37 µM)
IC50 (Tubulin): > 40 µM

Oc1nc(CCc2ccccc2)nc2ccc(Cl)cc12
T/C (L1210 [1]): 113%
IC50 (L1210 [2]): 0.01 µg/mL (≈ 0.0351 µM)
IC50 (Tubulin): 7.3 µM

CC(=O)Oc1ccc2nc(/C=C/c3ccccc3)nc(O)c2c1
T/C (L1210 [1]): 78%
IC50 (L1210 [2]): 0.3 µg/mL (≈ 0.979 µM)
IC50 (Tubulin): 4 µM

CCN(CC)CCCC(C)Nc1nc(/C=C/c2ccccc2)nc2ccc(Cl)cc12 (configuration not stated)
T/C (L1210 [24]): 105%
IC50 (Tubulin): > 40 µM

O=S1(=O)N=C(/C=C/c2ccccc2)Nc2ccccc21
T/C (L1210 [1]): 91%
IC50 (L1210 [2]): > 1 µg/mL
IC50 (Tubulin): > 40 µM

COc1cc2nc(/C=C/c3ccccc3)nc(O)c2cc1OC
T/C (L1210 [1]): 96%
IC50 (L1210 [2]): 0.03 µg/mL (≈ 0.0973 µM)
IC50 (Tubulin): 3.3 µM

C/C=C/c1nc(O)c2ccccc2n1
IC50 (L1210 [2]): > 1 µg/mL
IC50 (Tubulin): > 40 µM

C/C=C/c1nc(O)c2cc(Cl)ccc2n1
T/C (L1210 [1]): 95%
IC50 (L1210 [2]): > 1 µg/mL
IC50 (Tubulin): > 40 µM

Oc1nc(/C=C/c2ccccc2)nc2cc(Cl)ccc12
IC50 (L1210 [2]): > 1 µg/mL
IC50 (Tubulin): 17 µM

Oc1nc(/C=C/c2ccccc2)nc2cccc(Cl)c12
T/C (L1210 [4]): 100%
IC50 (L1210 [2]): > 1 µg/mL
IC50 (Tubulin): > 40 µM

Cn1c(/C=C/c2ccccc2)nc(=O)c2cc(Cl)ccc21
IC50 (L1210 [2]): 0.04 µg/mL (≈ 0.135 µM)
T/C (L1210 [3]): 96%
IC50 (Tubulin): > 40 µM

O=c1c2cc(Cl)ccc2nc2n1NC(c1ccccc1)C2 (configuration not stated)
IC50 (L1210 [2]): > 1 µg/mL
IC50 (Tubulin): > 40 µM

Oc1nc(C#Cc2ccccc2)nc2ccc(Cl)cc12
T/C (L1210 [1]): 125%
IC50 (L1210 [2]): 0.002 µg/mL (≈ 0.00712 µM)
IC50 (Tubulin): > 40 µM

Nc1ccccc1C(=O)Oc1ccc2nc(/C=C/c3ccccc3)nc(O)c2c1
T/C (L1210 [25]): 99%
IC50 (L1210 [2]): > 1 µg/mL
IC50 (Tubulin): > 40 µM

COc1ccc2nc(CC(c3ccccc3)N3CCCCC3)nc(O)c2c1 (configuration not stated)
T/C (L1210 [4]): 107%
IC50 (L1210 [2]): 0.001 µg/mL (≈ 0.00275 µM)
IC50 (Tubulin): 14 µM

CN1CCN(C(Cc2nc(O)c3cc(Cl)ccc3n2)c2ccccc2)CC1 (configuration not stated)
T/C (L1210 [4]): 100%
IC50 (Tubulin): 5.3 µM

Cc1nc(O)c2cc(Cl)ccc2n1
IC50 (L1210 [2]): > 1 µg/mL
IC50 (Tubulin): > 40 µM

Oc1nc(/C=C/c2ccccc2)nc2ccc(Br)cc12
IC50 (L1210 [2]): 0.01 µg/mL (≈ 0.0306 µM)
T/C (L1210 [22]): 133%
IC50 (Tubulin): 2 µM
